Measurements as given in ChEMBL document CHEMBL4138242, “Synthesis and antibacterial evaluation of novel cationic chalcone derivatives possessing broad spectrum antibacterial activity” (Eur J Med Chem, 2018).
The source made the active and inactive calls. No cut-off for these calls is given here.

Legend:
Klebsiella pneumoniae [1] = experiment: Antibacterial activity against drug-resistant carbapenemase producing Klebsiella pneumoniae clinical isolate KP-14-45 after 16 to 20 hrs by broth microdilution method; assay type: functional
Outline: (§1)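 CLSI broth microdilution in Mueller-Hinton broth. A 4-6 h culture was diluted to about 10⁶ CFU/mL and mixed 1:1 with compound dilutions prepared at 256 to 0.5 µg/mL from aqueous stocks. Plates were incubated at 37 °C for 16-20 h and read visually for MIC. Each concentration was run in duplicate, and the experiment was repeated at least twice. Vancomycin and meropenem were comparators.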

Staphylococcus aureus [2] = experiment: Antibacterial activity against methicillin-resistant Staphylococcus aureus clinical isolate 1104060 after 16 to 20 hrs by broth microdilution method; assay type: functional; outline: as §1
Escherichia coli [3] = experiment: Antibacterial activity against drug-resistant NDM1 producing Escherichia coli clinical isolate Ecl-14-56 after 16 to 20 hrs by broth microdilution method; assay type: functional; outline: as §1
Escherichia coli [4] = experiment: Antibacterial activity against drug-resistant NDM1 producing Escherichia coli clinical isolate KP-13-58 after 16 to 20 hrs by broth microdilution method; assay type: functional; outline: as §1
Staphylococcus aureus [5] = experiment: Antibacterial activity against methicillin-resistant Staphylococcus aureus clinical isolate 0906202 after 16 to 20 hrs by broth microdilution method; assay type: functional; outline: as §1
Staphylococcus aureus [6] = experiment: Antibacterial activity against methicillin-resistant Staphylococcus aureus clinical isolate 1207007 after 16 to 20 hrs by broth microdilution method; assay type: functional; outline: as §1
Klebsiella pneumoniae [7] = experiment: Antibacterial activity against drug-resistant carbapenemase producing Klebsiella pneumoniae clinical isolate KP-14-1 after 16 to 20 hrs by broth microdilution method; assay type: functional; outline: as §1
Staphylococcus aureus [8] = experiment: Antibacterial activity against methicillin-resistant Staphylococcus aureus clinical isolate 1208143 after 16 to 20 hrs by broth microdilution method; assay type: functional; outline: as §1
Escherichia coli [9] = experiment: Antibacterial activity against drug-resistant NDM1 producing Escherichia coli clinical isolate SM-15-84 after 16 to 20 hrs by broth microdilution method; assay type: functional; outline: as §1
Escherichia coli [10] = experiment: Antibacterial activity against drug-resistant NDM1 producing Escherichia coli clinical isolate Ecl-13-62 after 16 to 20 hrs by broth microdilution method; assay type: functional; outline: as §1
Salmonella enterica = experiment: Antibacterial activity against Salmonella enterica ATCC 13076 after 16 to 20 hrs by broth microdilution method; assay type: functional
Outline: (§2)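 Broth microdilution per CLSI. Bacteria grown 4-6 h (about 10⁸ CFU/mL), then diluted to about 10⁶ CFU/mL. Medium: Mueller-Hinton broth, except Luria-Bertani broth for E. coli. Compounds in sterile water, twofold series 256-0.5 µg/mL, mixed 1:1 with inoculum, 37 °C for 16-20 h. MIC is the lowest concentration without visible growth. Duplicate wells; experiment repeated at least twice.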

Escherichia coli [11] = experiment: Induction of inner membrane permeabilization in Escherichia coli ATCC 25922 at 10 to 20 ug/ml measured every 2 mins for 12 mins by propidium iodide staining-based fluorescence assay; assay type: functional, organism-based
Outline: (§3)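 Mid-log cells (~10⁸ CFU/mL) were suspended in PBS (S. aureus) or HEPES/glucose/KCl (E. coli). They were preincubated with propidium iodide for 30 min (S. aureus) or 40 min (E. coli), and baseline fluorescence was read for 8 min. Compound was added to 20 µg/mL final, and fluorescence (ex 535/em 617 nm) was read every 2 min for 12 min.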

Klebsiella pneumoniae [12] = experiment: Antibacterial activity against drug-resistant carbapenemase producing Klebsiella pneumoniae clinical isolate KP-14-8 after 16 to 20 hrs by broth microdilution method; assay type: functional; outline: as §1
Staphylococcus aureus [13] = experiment: Antibacterial activity against methicillin-resistant Staphylococcus aureus clinical isolate 0831010 after 16 to 20 hrs by broth microdilution method; assay type: functional; outline: as §1
Staphylococcus aureus [14] = experiment: Antibacterial activity against Staphylococcus aureus ATCC 29213 after 16 to 20 hrs by broth microdilution method; assay type: functional; outline: as §2
Klebsiella pneumoniae [15] = experiment: Antibacterial activity against drug-resistant carbapenemase producing Klebsiella pneumoniae clinical isolate KP-14-5 after 16 to 20 hrs by broth microdilution method; assay type: functional; outline: as §1
Klebsiella pneumoniae [16] = experiment: Antibacterial activity against drug-resistant carbapenemase producing Klebsiella pneumoniae clinical isolate KP-13-45 after 16 to 20 hrs by broth microdilution method; assay type: functional; outline: as §1
Escherichia coli [17] = experiment: Induction of cytoplasmic membrane depolarization in Escherichia coli ATCC 25922 at 10 to 20 ug/ml measured every 2 mins for 12 mins by DiSC35 dye-based fluorescence assay; assay type: functional, organism-based
Outline: (§4)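 Mid-log cells (~10⁸ CFU/mL) were suspended in PBS (S. aureus) or HEPES/glucose/KCl with EDTA (E. coli). They were preloaded with DiSC3(5) for 30 min (S. aureus) or 40 min (E. coli), and baseline fluorescence was read for 8 min. Compound was added to 20 µg/mL final, and fluorescence (ex 622/em 670 nm) was read every 2 min for 12 min. Water served as control.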

Klebsiella pneumoniae [18] = experiment: Antibacterial activity against drug-resistant carbapenemase producing Klebsiella pneumoniae clinical isolate KP-13-54 after 16 to 20 hrs by broth microdilution method; assay type: functional; outline: as §1
Enterococcus faecalis = experiment: Antibacterial activity against Enterococcus faecalis ATCC 29212 after 16 to 20 hrs by broth microdilution method; assay type: functional; outline: as §2
Klebsiella pneumoniae [19] = experiment: Antibacterial activity against drug-resistant carbapenemase producing Klebsiella pneumoniae clinical isolate KP-13-55 after 16 to 20 hrs by broth microdilution method; assay type: functional; outline: as §1
Staphylococcus aureus [20] = experiment: Induction of cytoplasmic membrane depolarization in Staphylococcus aureus ATCC 29213 at 10 to 20 ug/ml measured every 2 mins for 12 mins by DiSC35 dye-based fluorescence assay; assay type: functional, organism-based; outline: as §4
Escherichia coli [21] = experiment: Antibacterial activity against drug-resistant NDM1 producing Escherichia coli clinical isolate CF-13-61 after 16 to 20 hrs by broth microdilution method; assay type: functional; outline: as §1
Staphylococcus aureus [22] = experiment: Induction of inner membrane permeabilization in Staphylococcus aureus ATCC 29213 at 10 to 20 ug/ml measured every 2 mins for 12 mins by propidium iodide staining-based fluorescence assay; assay type: functional, organism-based; outline: as §3
Klebsiella pneumoniae [23] = experiment: Antibacterial activity against drug-resistant carbapenemase producing Klebsiella pneumoniae clinical isolate KP-14-2 after 16 to 20 hrs by broth microdilution method; assay type: functional; outline: as §1
Escherichia coli [24] = experiment: Antibacterial activity against drug-resistant NDM1 producing Escherichia coli clinical isolate Ecl-14-59 after 16 to 20 hrs by broth microdilution method; assay type: functional; outline: as §1
Escherichia coli [25] = experiment: Antibacterial activity against drug-resistant NDM1 producing Escherichia coli clinical isolate Ecl-14-58 after 16 to 20 hrs by broth microdilution method; assay type: functional; outline: as §1
Staphylococcus aureus [26] = experiment: Antibacterial activity against methicillin-resistant Staphylococcus aureus clinical isolate 20131012632sau after 16 to 20 hrs by broth microdilution method; assay type: functional; outline: as §1
Staphylococcus aureus [27] = experiment: Antibacterial activity against methicillin-resistant Staphylococcus aureus clinical isolate 20130911034sau after 16 to 20 hrs by broth microdilution method; assay type: functional; outline: as §1
Escherichia coli [28] = experiment: Antibacterial activity against drug-resistant NDM1 producing Escherichia coli clinical isolate EC-13-49 after 16 to 20 hrs by broth microdilution method; assay type: functional; outline: as §1
[29] = Hemolytic activity in sheep RBC after 1 hr; assay type: ADME, cell-based, Ovis aries, Erythrocyte; conditions: sheep red blood cells (erythrocytes)
Outline: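 Sheep red blood cells (150 µL suspension) mixed with 50 µL of compound dilutions (5120-10 µg/mL), 1 h at 37 °C, then centrifuged. Supernatant read at 540 nm. Percent hemolysis calculated relative to RBC-only control (0%) and 0.1% Triton X-100 (100%).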

Staphylococcus aureus [30] = experiment: Antibacterial activity against methicillin-resistant Staphylococcus aureus clinical isolate 1-may after 16 to 20 hrs by broth microdilution method; assay type: functional; outline: as §1
Klebsiella pneumoniae [31] = experiment: Antibacterial activity against drug-resistant carbapenemase producing Klebsiella pneumoniae clinical isolate KP-14-3 after 16 to 20 hrs by broth microdilution method; assay type: functional; outline: as §1
Klebsiella pneumoniae [32] = experiment: Antibacterial activity against drug-resistant carbapenemase producing Klebsiella pneumoniae clinical isolate KP-14-18 after 16 to 20 hrs by broth microdilution method; assay type: functional; outline: as §1
Staphylococcus aureus [33] = experiment: Antibacterial activity against methicillin-resistant Staphylococcus aureus clinical isolate 1105183 cono7 after 16 to 20 hrs by broth microdilution method; assay type: functional; outline: as §1
Escherichia coli [34] = experiment: Antibacterial activity against drug-resistant NDM1 producing Escherichia coli clinical isolate 1460 after 16 to 20 hrs by broth microdilution method; assay type: functional; outline: as §1
Klebsiella pneumoniae [35] = experiment: Antibacterial activity against drug-resistant carbapenemase producing Klebsiella pneumoniae clinical isolate EC-13-23 after 16 to 20 hrs by broth microdilution method; assay type: functional; outline: as §1
Escherichia coli [36] = experiment: Antibacterial activity against drug-resistant NDM1 producing Escherichia coli clinical isolate CF-15-61 after 16 to 20 hrs by broth microdilution method; assay type: functional; outline: as §1
Escherichia coli [37] = experiment: Antibacterial activity against Escherichia coli ATCC 25922 after 16 to 20 hrs by broth microdilution method; assay type: functional; outline: as §2
Escherichia coli [38] = experiment: Antibacterial activity against drug-resistant NDM1 producing Escherichia coli clinical isolate EC-14-54 after 16 to 20 hrs by broth microdilution method; assay type: functional; outline: as §1
Escherichia coli [39] = experiment: Antibacterial activity against drug-resistant NDM1 producing Escherichia coli clinical isolate EA-14-61 after 16 to 20 hrs by broth microdilution method; assay type: functional; outline: as §1
Klebsiella pneumoniae [40] = experiment: Antibacterial activity against drug-resistant carbapenemase producing Klebsiella pneumoniae clinical isolate KP-14-4 after 16 to 20 hrs by broth microdilution method; assay type: functional; outline: as §1

Question: What does the source list for `CCCCCCCC[N+](C)(C)CC(=O)Nc1ccc(C(=O)/C=C/c2ccc(C)cc2)cc1.[Cl-]`?
Answer: MIC (Klebsiella pneumoniae [1]): 4 µg/mL; MIC (Staphylococcus aureus [2]): 4 µg/mL; MIC (Escherichia coli [3]): 4 µg/mL; MIC (Escherichia coli [4]): 2 µg/mL; MIC (Staphylococcus aureus [5]): 4 µg/mL; MIC (Staphylococcus aureus [6]): 0.5 µg/mL; MIC (Klebsiella pneumoniae [7]): 8 µg/mL; MIC (Staphylococcus aureus [8]): 2 µg/mL; MIC (Escherichia coli [9]): 1 µg/mL; MIC (Escherichia coli [10]): 8 µg/mL; MIC (Salmonella enterica): 8 µg/mL; Activity (Escherichia coli [11]): Active; MIC (Klebsiella pneumoniae [12]): 4 µg/mL; MIC (Staphylococcus aureus [13]): 0.5 µg/mL; MIC (Staphylococcus aureus [14]): 1 µg/mL; MIC (Klebsiella pneumoniae [15]): 4 µg/mL; MIC (Klebsiella pneumoniae [16]): 4 µg/mL; Activity (Escherichia coli [17]): Active; MIC (Klebsiella pneumoniae [18]): 8 µg/mL; MIC (Enterococcus faecalis): 1 µg/mL; MIC (Klebsiella pneumoniae [19]): 16 µg/mL; Activity (Staphylococcus aureus [20]): Active; MIC (Escherichia coli [21]): 32 µg/mL; Activity (Staphylococcus aureus [22]): Active; MIC (Klebsiella pneumoniae [23]): 16 µg/mL; MIC (Escherichia coli [24]): 4 µg/mL; MIC (Escherichia coli [25]): 4 µg/mL; MIC (Staphylococcus aureus [26]): 2 µg/mL; MIC (Staphylococcus aureus [27]): 0.5 µg/mL; MIC (Escherichia coli [28]): 4 µg/mL; HC50 at 1 h [29]: 153 µg/mL; MIC (Staphylococcus aureus [30]): 1 µg/mL; MIC (Klebsiella pneumoniae [31]): 8 µg/mL; MIC (Klebsiella pneumoniae [32]): 16 µg/mL; MIC (Staphylococcus aureus [33]): 1 µg/mL; MIC (Escherichia coli [34]): 8 µg/mL; MIC (Klebsiella pneumoniae [35]): 4 µg/mL; MIC (Escherichia coli [36]): 4 µg/mL; MIC (Escherichia coli [37]): 4 µg/mL; MIC (Escherichia coli [38]): 8 µg/mL; MIC (Escherichia coli [39]): 4 µg/mL; MIC (Klebsiella pneumoniae [40]): 4 µg/mL

Question: What does the source list for `CCCCCCCC[N+](C)(C)CC(=O)Nc1ccc(C(=O)/C=C/c2ccc(F)cc2F)cc1.[Cl-]`?
Answer: MIC (Klebsiella pneumoniae [1]): 8 µg/mL; MIC (Staphylococcus aureus [2]): 8 µg/mL; MIC (Escherichia coli [3]): 4 µg/mL; MIC (Escherichia coli [4]): 2 µg/mL; MIC (Staphylococcus aureus [5]): 4 µg/mL; MIC (Staphylococcus aureus [6]): 0.5 µg/mL; MIC (Klebsiella pneumoniae [7]): 8 µg/mL; MIC (Staphylococcus aureus [8]): 2 µg/mL; MIC (Escherichia coli [9]): 16 µg/mL; MIC (Escherichia coli [10]): 4 µg/mL; MIC (Salmonella enterica): 4 µg/mL; Activity (Escherichia coli [11]): Active; MIC (Klebsiella pneumoniae [12]): 4 µg/mL; MIC (Staphylococcus aureus [13]): 0.5 µg/mL; MIC (Staphylococcus aureus [14]): 2 µg/mL; MIC (Klebsiella pneumoniae [15]): 4 µg/mL; MIC (Klebsiella pneumoniae [16]): 8 µg/mL; Activity (Escherichia coli [17]): Active; MIC (Klebsiella pneumoniae [18]): 4 µg/mL; MIC (Enterococcus faecalis): 2 µg/mL; MIC (Klebsiella pneumoniae [19]): 8 µg/mL; Activity (Staphylococcus aureus [20]): Active; MIC (Escherichia coli [21]): 2 µg/mL; Activity (Staphylococcus aureus [22]): Active; MIC (Klebsiella pneumoniae [23]): 16 µg/mL; MIC (Escherichia coli [24]): 4 µg/mL; MIC (Escherichia coli [25]): 4 µg/mL; MIC (Staphylococcus aureus [26]): 4 µg/mL; MIC (Staphylococcus aureus [27]): 1 µg/mL; MIC (Escherichia coli [28]): 4 µg/mL; HC50 at 1 h [29]: 54 µg/mL; MIC (Staphylococcus aureus [30]): 1 µg/mL; MIC (Klebsiella pneumoniae [31]): 8 µg/mL; MIC (Klebsiella pneumoniae [32]): 8 µg/mL; MIC (Staphylococcus aureus [33]): 1 µg/mL; MIC (Escherichia coli [34]): 4 µg/mL; MIC (Klebsiella pneumoniae [35]): 8 µg/mL; MIC (Escherichia coli [36]): 4 µg/mL; MIC (Escherichia coli [37]): 4 µg/mL; MIC (Escherichia coli [38]): 8 µg/mL; MIC (Escherichia coli [39]): 4 µg/mL; MIC (Klebsiella pneumoniae [40]): 4 µg/mL
